# Screening data (PubChem BioAssay)
# Most compounds without a hit are left out; they make up all but 2.9% or so of the library.
# SENP8 block-1 = inhibitors of human SENP8 protease; inhibition, % at 20 µM; recombinant SENP8, Nedd8 substrate fluorescence; actives 0.64% (n = 360,000); AID 602440; Q96LD8; in the data active means inhibition mostly above about 40%, no sharp cut-off; inactive means mostly below about 27%
# SENP7 inh = inhibitors of human SENP7 protease | recombinant SENP7, Z-RLRGG-aminoluciferin luminescence, 40 min | inhibition, % at 5 µM | actives 1.5% (n = 330,000) | AID 434973;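 active means inhibition above about 50% at the single test dose, limit read from the data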
# Apaf-1 inh = human Apaf-1 inhibition | O14727 | inhibition, % at 20 µM | reconstituted apoptosome caspase-3 activity, DEVD-Rh110 fluorescence | actives 0.71% (n = 330,000) | AID 489030; active means inhibition of at least 40% at 20 µM
#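 Material: reconstituted apoptosome with Apaf-1, cytochrome c, caspase-9, procaspase-3, dATP; medium: pH 7.5 Hepes buffer with CHAPS, BSA, DTT; also added: cytochrome c and DEVD-Rh110 substrate; timing: 30 min plus 50 min, RT; signal: Rh110 fluorescence intensity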
# SENP6 inh = SENP6 protease inhibition | Q9GZR1 | Recombinant SENP6 catalytic domain, aminoluciferin luminescence | inhibition, % at 10 µM | actives 1.8% (n = 330,000) | AID 2599;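 active means inhibition above about 50% at the single tested dose, limit read from the data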
# Target sequence (Q9GZR1 628-1112 limits assumed): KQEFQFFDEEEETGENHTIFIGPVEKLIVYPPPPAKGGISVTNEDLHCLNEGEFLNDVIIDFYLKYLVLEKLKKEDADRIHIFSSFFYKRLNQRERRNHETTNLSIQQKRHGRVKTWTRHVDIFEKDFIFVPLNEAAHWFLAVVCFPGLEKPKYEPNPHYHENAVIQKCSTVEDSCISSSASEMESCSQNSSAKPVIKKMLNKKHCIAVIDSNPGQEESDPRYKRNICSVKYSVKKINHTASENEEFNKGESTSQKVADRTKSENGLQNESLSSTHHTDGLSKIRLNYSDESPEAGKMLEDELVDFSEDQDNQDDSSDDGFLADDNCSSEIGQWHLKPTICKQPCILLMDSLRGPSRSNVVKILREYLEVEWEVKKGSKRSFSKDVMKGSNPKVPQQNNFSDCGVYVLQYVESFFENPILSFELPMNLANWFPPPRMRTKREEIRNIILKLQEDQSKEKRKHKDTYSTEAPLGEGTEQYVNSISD
# SENP1 inh = SENP1 (human) catalytic domain inhibition. recombinant SENP1 catalytic domain, CyPet-SUMO1-YPet FRET cleavage. inhibition, % at 10 µM. actives 0.21% (n = 360,000). AID 624204;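 active means inhibition at least 30% at 10 µM, raw YFP signal under a set limit, fluorescence ratio 0.5 to 1.5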
#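 Test system: recombinant human SENP1 catalytic domain, His6-tagged / Medium: pH 8 Tris buffer with EDTA, NaCl, BME, BSA, NP40, catalase / Also added: SUMO1 FRET substrate flanked by Cypet and Ypet, 25 nM / Times: 50 min reaction at room temperature / Signal: FRET, CFP and YFP emission / Control set: no-enzyme low control and enzyme-plus-DMSO high control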
# SENP8 block-2 = SENP8 protease inhibition | Q96LD8 | purified SENP8, Z-RLRGG-aminoluciferin cleavage, luminescence | inhibition, % at 10 µM | actives 1.2% (n = 330,000) | AID 2540; in the data active means inhibition above about 50%
# SENP8 confirm = human SENP8 inhibition, confirmed; shares compounds with SENP7 inh; Recombinant SENP8, Z-RLRGG-aminoluciferin luminescence, 60 min; inhibition, % at 12.5 µM; actives 40% (n = 6,200);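 active means mean inhibition across replicates above about 50%, limit read from the data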
# SENP6 conf = confirmation of human SENP6 protease inhibitors | actives 58% (n = 6,200) | shares compounds with SENP7 inh | recombinant SENP6, Z-RLRGG-aminoluciferin luminescence | inhibition, % at 12.5 µM
# SENP7 confirm = confirmation of human SENP7 protease inhibitors; recombinant SENP7, Z-RLRGG-aminoluciferin luminescence, 40 min; actives 69% (n = 6,200); shares compounds with SENP7 inh; AID 488917; inhibition, % at 12.5 µM
# Casp3 SENP sel = inhibits human caspase-3 in SENP selectivity test | shares compounds with SENP7 inh | actives 60% (n = 6,200) | purified caspase-3, Z-DEVD-aminoluciferin luminescence, 60 min | AID 488918 | inhibition, % at 12.5 µM;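 active means mean inhibition above about 50%, limit read from the data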
# SENP luc ctr = interferes with luciferase luminescence in SENP counter-screen; shares compounds with SENP7 inh; Pre-incubated SENP8/Z-RLRGG-aminoluciferin, luciferase luminescence interference; inhibition, % at 12.5 µM; actives 39% (n = 6,200); AID 488919;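 active means mean inhibition above about 50% when retested at one dose, limit read from the data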
# Hits are given with their value; n = inactive; x = no result given.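 How the source made its calls, unless noted: active means mean inhibition above about 50% in the one-dose retest (limit read from the data); inactive means the rest.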
SMILES,SENP8 block-1,SENP7 inh,Apaf-1 inh,SENP6 inh,SENP1 inh,SENP8 block-2,SENP8 confirm,SENP6 conf,SENP7 confirm,Casp3 SENP sel,SENP luc ctr
CC(Nc1ccc2ccccc2c1)C(=O)N/N=C/c1ccncc1 (centres undefined),n,n,n,56.2,n,n,n,n,n,n,n
CC(C)c1ccc(O)c(C(=O)c2cnn(-c3ccccc3)c2)c1,n,n,n,n,n,n,x,x,x,x,x
Cc1nc2nc(-c3cccs3)[nH]c2cc1Br,n,90,n,91,n,90,92,92,99,93,n
O=C(NCc1cccc(Cl)c1)c1cccc2c(-c3cccnc3)coc12,n,x,x,x,n,x,x,x,x,x,x
COc1cccc2cc(C(C)=O)oc12,n,n,n,n,n,n,x,x,x,x,x
CC(C)=CC(=O)Nc1ccc(OCc2ccccc2)cc1,n,58,n,73,n,n,n,n,76,n,n
Oc1ccc(/C=N/NC(=S)Nc2cccnc2)cc1,n,n,n,n,n,n,x,x,x,x,x
O=C(O)c1ccc(N/N=C/c2cn(Cc3ccc(F)cc3)c3ccccc23)cc1,n,n,n,51.6,n,61.2,n,71.6,75.2,n,n
CCOc1ccc(NC(=O)Nc2ccccc2C(N)=O)cc1,n,100.0,n,98.5,n,91.2,95.3,97.1,102.5,97.8,n
OCc1ccccc1-c1ccc2nccn2c1,n,x,x,x,n,x,x,x,x,x,x
N/C(=N\OC(=O)c1cc(Br)ccc1Cl)c1ccccn1,n,n,n,n,n,n,x,x,x,x,x
N/C(=N\OC(=O)c1ccc(Cl)cc1Cl)c1ccccn1,n,99,n,99,n,96,97,98,102,98,95
O=C(Nc1ccc(Cl)cc1)c1ccc2c(c1)OCO2,n,76.0,n,73.3,n,n,n,54.4,88.1,73.5,n
O=C(c1cc2c(ccc3ccccc32)o1)N1CCCCC1,n,91,n,93,n,84,90,90,99,86,89
O=C1c2cccnc2-c2ncccc21,n,n,n,n,n,n,x,x,x,x,x
Clc1cc(Cl)c(OCc2nc(-c3ccccn3)no2)cc1Cl,n,81,n,61,n,81,n,n,96,52,n
Fc1cc(F)c(F)c(SCn2cc(Br)cn2)c1F,n,n,n,n,n,n,x,x,x,x,x
COc1ccc(C)cc1Nc1nc(N)c2ccccc2n1,n,n,n,n,n,n,x,x,x,x,x
Fc1ccc(OCc2nc3ccccc3s2)cc1,n,94,n,97,n,90,82,92,102,90,79
O=C(O)CSc1nnc2n(-c3ccccc3)c(=O)c3ccccc3n12,n,n,n,n,n,n,x,x,x,x,x
CCOc1cc(/C=C2\SC(=S)N(N3CCOCC3)C2=O)ccc1O,n,n,n,n,n,n,x,x,x,x,x
C#CCN1C=CC(=O)[C@@H](OC(=O)Nc2ccc(C)cc2)[C@H]1c1ccccc1Br,n,x,x,x,n,x,x,x,x,x,x
Clc1ccc(OCc2nc(-c3ccncc3)no2)c(Cl)c1,n,n,n,55,n,n,n,n,65,n,n
O=C(N/C=C/c1ccccc1)c1ccccc1,n,n,n,71,n,58,n,n,82,63,n
COc1ccc(/C=C2/SC(=O)NC2=O)cc1,n,62.0,n,85.7,n,71.4,80.8,76.0,89.2,74.4,84.1
SMILES,SENP8 block-1,SENP7 inh,Apaf-1 inh,SENP6 inh,SENP1 inh,SENP8 block-2,SENP8 confirm,SENP6 conf,SENP7 confirm,Casp3 SENP sel,SENP luc ctr
Cc1ccc(-c2nc3cc(N)ccc3o2)c(C)c1,n,67,n,83,n,69,58,73,92,55,n
Cc1ccc(C(=O)n2c(N)nc3ccccc32)cc1,n,97.0,n,86.2,n,91.4,89.8,94.7,100.8,96.2,65.5
N/C(=N\OC(=O)c1ccc([N+](=O)[O-])cc1Cl)c1ccccn1,n,95,n,96,n,91,82,96,102,97,n
O=C(Nc1ccc(Cl)cc1)Nc1cccc2nsnc12,n,94,n,92,n,91,n,91,88,82,n
CCCn1c(=O)c(C(=O)OCC)c(O)c2cc(Br)ccc21,n,n,n,n,n,n,x,x,x,x,x
CCCCOCCCN1CC(=O)N2[C@@H](Cc3c([nH]c4ccccc34)C2(C)C)C1=O,n,n,n,n,n,n,x,x,x,x,x
CCOC(=O)c1ccc(NC(=O)c2ccnn2C)cc1,n,58.5,n,67.7,n,59.4,n,n,n,n,n
COc1cc(/C=N/Nc2cccc3cccnc23)cc(OC)c1O,n,n,n,n,n,n,x,x,x,x,x
CCC(C)[C@@H](CN)NCC1(c2ccccc2)CC1 (some centres undefined),n,n,n,n,n,n,x,x,x,x,x
COc1ccc([C@@H]2C[C@H]3CN(c4ccccc4)C(=O)[C@]34CCCN24)c(OC)c1OC,n,n,n,n,n,n,x,x,x,x,x
Cc1cc(N2CCCCC2)n2ncc(-c3ccccc3)c2n1,n,53,n,50,n,n,n,n,75,n,n
CN(C)S(=O)(=O)c1cccc(C(=O)N=C2N=C3C=CC(Cl)=CN3Cc3ccccc32)c1,n,89,n,91,n,69,n,n,n,67,n
CC(=O)Nc1ccc(C(=O)OCc2ccccc2Br)cc1,n,n,n,n,n,n,x,x,x,x,x
COc1ccc(C2=NN(C(C#N)c3ccc(OC)c(OC)c3)C(c3ccccc3)C2)cc1 (centres undefined),n,65,n,75,n,n,n,n,n,n,n
O=C1c2cc([N+](=O)[O-])ccc2-c2cc(Cl)c(NC(=O)C(F)(F)F)cc21,n,x,x,x,n,x,x,x,x,x,x
Cc1ccc(-n2c(C)cc(C3=NNC(=NC4CC4)SC3)c2C)cc1C,n,n,n,n,n,56,82,84,93,74,53
CC(=O)c1ccc(N/C=C\C(=O)c2ccc(C)cc2)cc1,n,n,n,n,n,n,x,x,x,x,x
N/C(=N\OC(=O)/C=C/c1ccccc1)c1ccccn1,n,96,n,95,n,88,89,90,100,94,93
